# Assay results reported in ChEMBL document CHEMBL4699633, “Total Syntheses of Prenylated Isoflavones from Erythrina sacleuxii and Their Antibacterial Activity: 5-Deoxy-3'-prenylbiochanin A and Erysubin F” (J Nat Prod, 2020).
# What was measured:
# Listeria monocytogenes = assay: Antibacterial activity against Listeria monocytogenes assessed as reduction in microbial growth measured every 5 mins for 24 hrs; type: functional
# Escherichia coli = assay: Antibacterial activity against Escherichia coli ATCC 25922 assessed as reduction in microbial growth after 18 hrs by agar dilution method; type: functional
# Outline: (§1)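 Agar dilution on Mueller Hinton agar; compounds dissolved in DMSO, 2-fold serial dilutions in solvent added to agar (DMSO 1% v/v final). Inocula from overnight cultures, adjusted photometrically. Plates incubated aerobically at 37 °C for 18 h. Vancomycin or ampicillin as positive controls, DMSO-only plates as negative controls.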
# Plasmodium falciparum [1] = assay: Antiplasmodial activity against chloroquine-sensitive Plasmodium falciparum D6 by [3H]-hypoxanthine incorporation assay; type: functional, organism-based
# Plasmodium falciparum [2] = assay: Antiplasmodial activity against chloroquine-resistant Plasmodium falciparum W2 by [3H]-hypoxanthine incorporation assay; type: functional, organism-based
# Staphylococcus aureus [3] = assay: Antibacterial activity against methicilin-resistant Staphylococcus aureus ATCC 43300 assessed as reduction in microbial growth after 18 hrs by agar dilution method; type: functional
# Outline: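 MRSA ATCC 43300 tested by standardized agar dilution. Compounds dissolved in DMSO and 2-fold serially diluted in solvent, then added to Mueller Hinton agar at 1% v/v DMSO final. Inoculum from overnight culture, photometrically adjusted. Plates incubated aerobically at 37 °C for 18 h. Vancomycin served as positive control. DMSO-only (1% v/v) plates served as negative control. Read-out was MIC.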
# Candida albicans = assay: Antifungal activity against Candida albicans ATCC 90028 assessed as reduction in microbial growth after 48 hrs by agar dilution method; type: functional
# Outline: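 Agar dilution in yeast extract peptone dextrose (YPD) agar; compounds in DMSO, 2-fold serial dilutions added to medium (DMSO 1% v/v final). Inoculum from overnight culture, adjusted photometrically. Plates incubated at 30 °C for 48 h. Amphotericin B as positive control, DMSO-only plates as negative control.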
# [4] = tested on: Salmonella enterica subsp. enterica; assay: Antibacterial activity against Salmonella enterica subsp.enterica NCTC 13349 assessed as reduction in microbial growth after 18 hrs by agar dilution method; type: functional; outline: as §1
# Staphylococcus aureus [5] = assay: Antibacterial activity against methicillin-resistant Staphylococcus aureus assessed as reduction in microbial growth after 24 hrs by two-fold serial dilution method; type: functional
# [6] = tested on: Mycobacterium tuberculosis; assay: Antimycobacterial activity against Mycobacterium tuberculosis; type: functional
Compound,MIC (Listeria monocytogenes) [µM],MIC (Escherichia coli) [µM],MIC (Staphylococcus aureus [3]) [µM],MIC (Candida albicans) [µM],MIC [4] [µM],further results
CC(C)=CCc1c(O)cc(O)c2c(=O)c(-c3ccc(O)cc3)coc12,> 148,,,,,
COc1ccc(-c2coc3cc(O)ccc3c2=O)cc1CC=C(C)C,,> 95.1,> 155,> 95.1,> 190,IC50 (Plasmodium falciparum [1]): 20 µM; IC50 (Plasmodium falciparum [2]): 20 µM
CC(C)=CCc1cc(-c2cc(=O)c3ccc(O)c(CC=C(C)C)c3o2)ccc1O,,> 82,20.5,> 82,> 82,
C[C@@H]1[C@H](O)[C@@H](C)/C=C/C=C/C=C/C=C/C=C/C=C/C=C/[C@H](O[C@@H]2O[C@H](C)[C@@H](O)[C@H](N)[C@@H]2O)C[C@@H]2O[C@](O)(C[C@@H](O)C[C@@H](O)[C@H](O)CC[C@@H](O)C[C@@H](O)CC(=O)O[C@H]1C)C[C@H](O)[C@H]2C(=O)O [AMPHOTERICIN B],,,,0.5,,
CC1(C)S[C@@H]2[C@H](NC(=O)[C@H](N)c3ccccc3)C(=O)N2[C@H]1C(=O)O [AMPICILLIN],,11.4,,,11.4,
CC(C)=CCc1cc(-c2coc3cc(O)cc(O)c3c2=O)ccc1O [CORYLIN],59.1,,,,,
CC(C)=CCc1cc(-c2coc3c(CC=C(C)C)c(O)ccc3c2=O)ccc1O [ERYSUBIN F],,> 82,15.4,> 82,> 82,MIC (Staphylococcus aureus [5]): 256 µM; MIC [6]: 32 µM
CN[C@H](CC(C)C)C(=O)N[C@H]1C(=O)N[C@@H](CC(N)=O)C(=O)N[C@H]2C(=O)N[C@H]3C(=O)N[C@H](C(=O)N[C@H](C(=O)O)c4cc(O)cc(O)c4-c4cc3ccc4O)[C@H](O)c3ccc(c(Cl)c3)Oc3cc2cc(c3O[C@@H]2O[C@H](CO)[C@@H](O)[C@H](O)[C@H]2O[C@H]2C[C@](C)(N)[C@H](O)[C@H](C)O2)Oc2ccc(cc2Cl)[C@H]1O [VANCOMYCIN],,,0.5,,,
CC(C)=CCc1c(O)cc2occ(-c3ccc(O)cc3)c(=O)c2c1O [WIGHTEONE],29.6,,,,,
